{
  "source": "ChEMBL document CHEMBL4024792",
  "about": "“(N-Hydroxycarbonylbenylamino)quinolines as Selective Histone Deacetylase 6 Inhibitors Suppress Growth of Multiple Myeloma in Vitro and in Vivo” (J Med Chem, 2018)",
  "key": {"[1]": {"molecular_target": "Histone deacetylase 3/Nuclear receptor corepressor 2 (HDAC3/NCoR2) (Homo sapiens, UniProt O15379)", "sequence (O15379 whole entry, the tested form may be a part)": "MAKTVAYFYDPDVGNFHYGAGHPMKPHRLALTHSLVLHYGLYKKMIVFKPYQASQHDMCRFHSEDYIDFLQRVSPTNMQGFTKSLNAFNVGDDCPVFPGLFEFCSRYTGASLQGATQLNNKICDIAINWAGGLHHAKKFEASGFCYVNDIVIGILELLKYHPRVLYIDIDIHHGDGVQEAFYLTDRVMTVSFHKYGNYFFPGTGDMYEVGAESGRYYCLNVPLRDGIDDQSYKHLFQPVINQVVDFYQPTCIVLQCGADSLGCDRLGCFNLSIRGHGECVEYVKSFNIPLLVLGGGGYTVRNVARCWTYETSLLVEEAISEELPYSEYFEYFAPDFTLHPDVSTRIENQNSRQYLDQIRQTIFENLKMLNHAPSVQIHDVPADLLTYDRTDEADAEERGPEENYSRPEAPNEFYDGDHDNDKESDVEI", "sequence (Q9Y618 whole entry, further chain, the tested form may be a part)": "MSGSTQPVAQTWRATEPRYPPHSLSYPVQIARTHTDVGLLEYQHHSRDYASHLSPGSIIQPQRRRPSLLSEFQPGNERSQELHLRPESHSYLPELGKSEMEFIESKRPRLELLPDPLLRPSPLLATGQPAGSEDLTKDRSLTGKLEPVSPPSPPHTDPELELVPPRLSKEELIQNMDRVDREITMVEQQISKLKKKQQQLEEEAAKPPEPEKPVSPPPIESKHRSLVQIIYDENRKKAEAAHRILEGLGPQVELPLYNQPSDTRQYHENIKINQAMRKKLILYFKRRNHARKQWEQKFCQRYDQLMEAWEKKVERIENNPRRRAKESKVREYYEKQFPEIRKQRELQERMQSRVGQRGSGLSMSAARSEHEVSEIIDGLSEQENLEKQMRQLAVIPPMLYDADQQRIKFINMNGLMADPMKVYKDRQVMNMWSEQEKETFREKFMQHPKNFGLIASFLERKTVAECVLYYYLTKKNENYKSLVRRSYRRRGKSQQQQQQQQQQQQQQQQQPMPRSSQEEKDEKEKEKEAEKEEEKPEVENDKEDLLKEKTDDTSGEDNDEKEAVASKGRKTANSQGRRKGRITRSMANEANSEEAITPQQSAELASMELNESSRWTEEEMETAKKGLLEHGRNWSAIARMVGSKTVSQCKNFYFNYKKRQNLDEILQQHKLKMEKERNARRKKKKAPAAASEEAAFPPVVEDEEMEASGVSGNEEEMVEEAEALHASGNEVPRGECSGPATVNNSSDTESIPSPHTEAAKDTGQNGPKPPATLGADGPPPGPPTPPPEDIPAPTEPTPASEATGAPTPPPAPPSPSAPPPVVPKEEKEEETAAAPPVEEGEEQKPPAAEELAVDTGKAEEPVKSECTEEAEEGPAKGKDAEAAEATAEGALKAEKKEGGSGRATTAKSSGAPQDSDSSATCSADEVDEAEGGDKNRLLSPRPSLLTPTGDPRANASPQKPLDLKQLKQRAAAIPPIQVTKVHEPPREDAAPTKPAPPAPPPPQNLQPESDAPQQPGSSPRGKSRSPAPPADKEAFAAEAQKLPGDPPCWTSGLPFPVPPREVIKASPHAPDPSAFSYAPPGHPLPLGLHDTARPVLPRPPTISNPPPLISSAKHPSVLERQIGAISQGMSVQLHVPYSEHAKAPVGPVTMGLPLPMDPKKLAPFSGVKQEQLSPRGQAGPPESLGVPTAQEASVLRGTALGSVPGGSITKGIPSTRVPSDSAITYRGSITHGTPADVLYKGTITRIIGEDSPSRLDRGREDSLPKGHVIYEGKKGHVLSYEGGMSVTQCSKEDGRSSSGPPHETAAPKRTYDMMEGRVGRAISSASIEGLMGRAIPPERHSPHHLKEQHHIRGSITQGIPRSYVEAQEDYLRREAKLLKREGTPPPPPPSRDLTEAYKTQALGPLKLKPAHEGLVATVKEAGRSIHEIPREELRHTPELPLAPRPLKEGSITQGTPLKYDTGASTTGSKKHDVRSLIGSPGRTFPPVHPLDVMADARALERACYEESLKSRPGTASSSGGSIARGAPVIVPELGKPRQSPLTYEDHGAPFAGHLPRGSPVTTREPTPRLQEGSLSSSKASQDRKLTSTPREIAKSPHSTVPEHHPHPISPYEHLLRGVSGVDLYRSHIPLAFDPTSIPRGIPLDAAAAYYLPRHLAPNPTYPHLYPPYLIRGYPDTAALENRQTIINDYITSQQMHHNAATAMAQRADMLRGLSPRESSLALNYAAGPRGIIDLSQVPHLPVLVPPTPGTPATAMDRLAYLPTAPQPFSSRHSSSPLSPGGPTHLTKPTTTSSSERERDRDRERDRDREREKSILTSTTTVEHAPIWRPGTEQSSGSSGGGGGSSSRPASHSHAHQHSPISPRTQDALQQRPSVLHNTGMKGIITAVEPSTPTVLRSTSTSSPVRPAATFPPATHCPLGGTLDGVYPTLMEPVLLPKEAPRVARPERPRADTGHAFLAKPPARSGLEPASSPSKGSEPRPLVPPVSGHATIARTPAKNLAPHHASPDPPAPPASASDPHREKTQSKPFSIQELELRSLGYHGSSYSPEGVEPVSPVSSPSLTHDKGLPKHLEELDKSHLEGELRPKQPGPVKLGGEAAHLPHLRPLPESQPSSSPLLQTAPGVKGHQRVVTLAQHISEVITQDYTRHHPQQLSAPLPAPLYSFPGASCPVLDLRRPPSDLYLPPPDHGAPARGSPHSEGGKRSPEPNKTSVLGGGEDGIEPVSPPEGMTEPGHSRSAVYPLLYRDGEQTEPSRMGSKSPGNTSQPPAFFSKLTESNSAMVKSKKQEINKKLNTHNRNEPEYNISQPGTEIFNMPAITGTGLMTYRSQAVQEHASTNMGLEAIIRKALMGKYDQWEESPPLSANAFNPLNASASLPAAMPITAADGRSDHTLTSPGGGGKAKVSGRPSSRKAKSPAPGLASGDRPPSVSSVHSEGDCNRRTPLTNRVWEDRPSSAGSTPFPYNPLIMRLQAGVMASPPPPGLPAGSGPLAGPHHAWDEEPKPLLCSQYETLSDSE", "experiment": "Inhibition of full length recombinant human C-terminal His-tagged HDAC3/N-terminal GST-tagged NCOR2 (395 to 489 residues) expressed in insect cells using RHK-K(Ac)-AMC as substrate after 60 mins by fluorescence assay"}, "NCI-H929 [2]": {"tested_on": "NCI-H929", "experiment": "Antiproliferative activity against human NCI-H929 cells after 48 hrs by SRB assay", "format": "functional", "settings": "NCI-H929, 48 h", "outline": "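Cells were exposed to test compounds at the indicated concentrations for 48 h. They were then fixed with 10% trichloroacetic acid, stained 30 min with 0.4% SRB in 1% AcOH, and washed with 1% AcOH. Bound dye was solubilized in 10 mM Tris base and OD read at 510 nm. Lines cultured in RPMI 1640 with 20% FBS and penicillin/streptomycin, 37°C, 5% CO2.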"}, "Histone deacetylase 1": {"molecular_target": "Histone deacetylase 1 (Homo sapiens, UniProt Q13547)", "sequence (Q13547 whole entry)": "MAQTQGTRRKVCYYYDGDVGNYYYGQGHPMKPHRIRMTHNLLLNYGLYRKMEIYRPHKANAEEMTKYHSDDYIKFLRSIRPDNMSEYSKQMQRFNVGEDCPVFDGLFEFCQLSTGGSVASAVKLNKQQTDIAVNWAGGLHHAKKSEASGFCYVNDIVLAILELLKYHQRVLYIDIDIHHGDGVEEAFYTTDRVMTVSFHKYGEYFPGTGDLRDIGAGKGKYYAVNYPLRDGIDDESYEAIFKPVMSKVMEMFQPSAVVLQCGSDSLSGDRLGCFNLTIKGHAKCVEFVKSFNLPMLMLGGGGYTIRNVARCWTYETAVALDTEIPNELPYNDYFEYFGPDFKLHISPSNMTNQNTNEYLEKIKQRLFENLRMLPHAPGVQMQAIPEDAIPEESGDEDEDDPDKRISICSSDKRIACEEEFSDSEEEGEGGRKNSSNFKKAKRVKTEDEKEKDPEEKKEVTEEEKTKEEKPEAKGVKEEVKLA", "experiment": "Inhibition of full length recombinant human C-terminal FLAG/His-tagged HDAC1 expressed in baculovirus infected sf21 cells using RHK-K(Ac)-AMC as substrate after 60 mins by fluorescence assay"}, "Histone deacetylase 2": {"molecular_target": "Histone deacetylase 2 (Homo sapiens, UniProt Q92769)", "sequence (Q92769 whole entry)": "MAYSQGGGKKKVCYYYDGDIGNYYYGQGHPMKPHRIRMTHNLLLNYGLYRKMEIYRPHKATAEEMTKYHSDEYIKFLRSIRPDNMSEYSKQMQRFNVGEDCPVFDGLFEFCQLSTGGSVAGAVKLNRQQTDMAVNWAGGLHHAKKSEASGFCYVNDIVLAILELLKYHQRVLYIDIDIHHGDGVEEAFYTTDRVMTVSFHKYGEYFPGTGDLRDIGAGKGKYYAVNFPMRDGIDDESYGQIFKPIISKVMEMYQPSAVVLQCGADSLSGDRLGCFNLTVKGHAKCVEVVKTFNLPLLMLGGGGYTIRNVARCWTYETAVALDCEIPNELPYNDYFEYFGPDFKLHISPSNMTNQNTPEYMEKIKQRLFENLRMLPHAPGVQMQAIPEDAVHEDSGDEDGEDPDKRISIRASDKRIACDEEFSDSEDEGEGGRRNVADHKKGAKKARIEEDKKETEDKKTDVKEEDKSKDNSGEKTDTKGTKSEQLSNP", "experiment": "Inhibition of full length recombinant human C-terminal GST-tagged HDAC2 expressed in baculovirus infected insect cells using RHK-K(Ac)-AMC as substrate after 60 mins by fluorescence assay"}, "Histone deacetylase 11": {"molecular_target": "T1, Histone deacetylase 11 (Homo sapiens, UniProt Q96DB2)", "T1 sequence (Q96DB2 whole entry)": "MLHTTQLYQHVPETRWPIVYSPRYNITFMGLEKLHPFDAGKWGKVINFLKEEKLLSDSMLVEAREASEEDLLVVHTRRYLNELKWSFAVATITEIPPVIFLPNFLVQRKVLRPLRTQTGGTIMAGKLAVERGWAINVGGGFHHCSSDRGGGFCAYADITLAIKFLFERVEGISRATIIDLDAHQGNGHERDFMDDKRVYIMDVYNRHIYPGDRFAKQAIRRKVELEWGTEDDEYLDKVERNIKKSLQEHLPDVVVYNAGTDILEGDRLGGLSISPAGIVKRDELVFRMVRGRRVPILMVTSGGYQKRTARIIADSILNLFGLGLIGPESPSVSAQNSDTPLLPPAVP", "experiment": "Inhibition of recombinant human N-terminal Strep2-tagged HDAC11 (1 to 347 residues) expressed in baculovirus infected insect cells using Boc-Lys(TFA)-AMC as substrate after 60 mins by fluorescence assay"}, "RPMI-8226 [3]": {"tested_on": "RPMI-8226", "experiment": "Induction of apoptosis in human RPMI8226 cells at 5 uM after 24 hrs in presence of bortezomib by Annexin V/propidium iodide staining based flow cytometry", "format": "functional, cell-based"}, "RPMI-8226 [4]": {"tested_on": "RPMI-8226", "experiment": "Cell cycle arrest in human RPMI8226 cells assessed as accumulation at G2/M phase at 5 uM after 24 hrs in presence of bortezomib by propidium iodide staining based flow cytometry (reference value: 23.94%)", "format": "functional"}, "[5]": {"experiment": "Half life in beagle dog hepatocytes at 10 uM by LC-MS/MS analysis", "format": "ADME, cell-based, Canis lupus familiaris, Hepatocyte", "outline": "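Substrate depletion in cryopreserved hepatocytes (male SD rat, male beagle dog, human). Compound at 10 µM incubated at 37 °C for up to 4 h. Cell density approximately 0.5 × 10^6 hepatocytes/well for rat and dog, 0.24 × 10^6/well for human. Half-life and CLint derived from depletion; % remaining at 60 min also reported.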"}, "NCI-H929 [6]": {"tested_on": "NCI-H929", "experiment": "Cell cycle arrest in human NCI-H929 cells assessed as accumulation at G2/M phase at 5 uM after 24 hrs by propidium iodide staining based flow cytometry (reference value: 31.63%)", "format": "functional"}, "U-266 [7]": {"tested_on": "U-266", "experiment": "Cell cycle arrest in human U266 cells assessed as accumulation at G2/M phase at 5 uM after 24 hrs by propidium iodide staining based flow cytometry (reference value: 35.13%)", "format": "functional"}, "RPMI-8226 [8]": {"tested_on": "RPMI-8226", "experiment": "Cell cycle arrest in human RPMI8226 cells assessed as accumulation at S phase at 5 uM after 24 hrs in presence of bortezomib by propidium iodide staining based flow cytometry (reference value: 19.53%)", "format": "functional"}, "RPMI-8226 [9]": {"tested_on": "RPMI-8226", "experiment": "Induction of apoptosis in human RPMI8226 cells at 5 uM after 24 hrs by Annexin V/propidium iodide staining based flow cytometry", "format": "functional, cell-based"}, "RPMI-8226 [10]": {"tested_on": "RPMI-8226", "experiment": "Cell cycle arrest in human RPMI8226 cells assessed as accumulation at G0/G1 phase at 5 uM after 24 hrs by propidium iodide staining based flow cytometry (reference value: 44.67%)", "format": "functional"}, "Mus musculus": {"tested_on": "Mus musculus", "experiment": "Toxicity in Balb/c mouse assessed as change in body weight at 50 to 200 mg/kg, ip administered once daily for 1 week measured for 1 week", "format": "organism-based", "settings": "in vivo, 168 h", "outline": "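Male 8-week balb/c mice, ten per dose, given compound ip once daily for 7 days at 50, 100 or 200 mg/kg, then monitored one week. Body weight recorded over 14 days. MTD = highest dose with no drug-related moribund state or death and weight loss under 20%.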"}, "U-266 [11]": {"tested_on": "U-266", "experiment": "Cell cycle arrest in human U266 cells assessed as accumulation at G2/M phase at 5 uM after 24 hrs in presence of bortezomib by propidium iodide staining based flow cytometry (reference value: 35.13%)", "format": "functional"}, "NCI-H929 [12]": {"tested_on": "NCI-H929", "experiment": "Cell cycle arrest in human NCI-H929 cells assessed as accumulation at G0/G1 phase at 5 uM after 24 hrs in presence of bortezomib by propidium iodide staining based flow cytometry (reference value: 49.39%)", "format": "functional"}, "U-266 [13]": {"tested_on": "U-266", "experiment": "Cell cycle arrest in human U266 cells assessed as accumulation at G0/G1 phase at 5 uM after 24 hrs by propidium iodide staining based flow cytometry (reference value: 40.29%)", "format": "functional"}, "[14]": {"experiment": "Apparent permeability from apical to basolateral side in human Caco2 cells at 10 uM after 2 hrs by LC-MS/MS analysis", "format": "ADME, cell-based", "settings": "Caco-2", "outline": "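Caco-2 cells seeded at 8.4 × 10^4 cells/cm2 on polycarbonate inserts for 21 days. For A→B, donor was apical (HBSS/MES pH 6.5, 10 µM compound) and receiver basolateral (HBSS/HEPES pH 7.4). For B→A, donor was basolateral (HBSS/HEPES pH 7.4, 10 µM) and receiver apical (HBSS/MES pH 6.5). Incubated at 37 °C for 2 h. Receiver sampled at 30, 60, 90 and 120 min, donor at 0 and 120 min.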"}, "RPMI-8226 [15]": {"tested_on": "RPMI-8226", "experiment": "Cell cycle arrest in human RPMI8226 cells assessed as accumulation at G2/M phase at 5 uM after 24 hrs by propidium iodide staining based flow cytometry (reference value: 23.94%)", "format": "functional"}, "Salmonella typhimurium": {"tested_on": "Salmonella typhimurium", "experiment": "Mutagenicity in Salmonella typhimurium TA100 assessed as increase in number of revertant colonies at 3 to 3000 ug/plate in absence of S9 fraction by Ames test", "format": "toxicity", "settings": "salmonella enterica subsp. enterica serovar typhimurium", "outline": "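Ames test, TA98 and TA100. Overnight broth cultures preincubated 20 min at 35-37 °C with compound (DMSO stock) plus Aroclor 1254-induced rat liver S9 mix or PBS, then plated in top agar with 0.05 mM histidine/biotin. Final 3-3000 µg/plate; revertants counted after 72 h at 37 °C. ≥3-fold over vehicle = mutagenic; ≤50% = cytotoxic.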"}, "U-266 [16]": {"tested_on": "U-266", "experiment": "Cell cycle arrest in human U266 cells assessed as accumulation at S phase at 5 uM after 24 hrs in presence of bortezomib by propidium iodide staining based flow cytometry (reference value: 14.05%)", "format": "functional"}},
  "note": "Active and inactive are the calls of the source. The calls are words filed in the database; no cut-off is given here.",
  "data": [
    {"smiles": "O=C(NO)c1ccc(CNc2cccc3ncccc23)cc1", "values": [
      {"measurement": "IC50", "setting": "[1]", "result": 5.48, "unit": "µM"},
      {"measurement": "GI50", "setting": "NCI-H929 [2]", "result": 6.2, "unit": "µM"},
      {"measurement": "IC50", "setting": "Histone deacetylase 1", "result": 7.05, "unit": "µM"},
      {"measurement": "IC50", "setting": "Histone deacetylase 2", "result": 8.61, "unit": "µM"},
      {"measurement": "IC50", "setting": "Histone deacetylase 11", "result": 1, "unit": "µM"}
    ]},
    {"smiles": "O=C(NO)c1ccc(CNc2cccc3cccnc23)cc1", "values": [
      {"measurement": "Activity", "setting": "RPMI-8226 [3]", "result": "Active"},
      {"measurement": "IC50", "setting": "[1]", "result": 7.75, "unit": "µM"},
      {"measurement": "Activity", "setting": "RPMI-8226 [4]", "result": 2.33, "unit": "%"},
      {"measurement": "GI50", "setting": "NCI-H929 [2]", "result": 9.14, "unit": "µM"},
      {"measurement": "IC50", "setting": "Histone deacetylase 1", "result": 9.55, "unit": "µM"},
      {"measurement": "half-life at 10 µM", "setting": "[5]", "result": 1.97, "unit": "h"},
      {"measurement": "Activity", "setting": "NCI-H929 [6]", "result": 31.28, "unit": "%"},
      {"measurement": "Activity", "setting": "U-266 [7]", "result": 23.3, "unit": "%"},
      {"measurement": "Activity", "setting": "RPMI-8226 [8]", "result": 2.46, "unit": "%"},
      {"measurement": "Activity", "setting": "RPMI-8226 [9]", "result": "Active"},
      {"measurement": "Activity", "setting": "RPMI-8226 [10]", "result": 41.95, "unit": "%"},
      {"measurement": "Activity", "setting": "Mus musculus", "result": "Non-Toxic"},
      {"measurement": "Activity", "setting": "U-266 [11]", "result": 21.52, "unit": "%"},
      {"measurement": "Activity", "setting": "NCI-H929 [12]", "result": 15.77, "unit": "%"},
      {"measurement": "Activity", "setting": "U-266 [13]", "result": 52.88, "unit": "%"},
      {"measurement": "Papp A→B at 2 h, 10 µM", "setting": "[14]", "result": 24, "unit": "×10⁻⁶ cm/s"},
      {"measurement": "Activity", "setting": "RPMI-8226 [15]", "result": 31.53, "unit": "%"},
      {"measurement": "Activity", "setting": "Salmonella typhimurium", "result": "Non-Toxic"},
      {"measurement": "IC50", "setting": "Histone deacetylase 2", "result": 12.5, "unit": "µM"},
      {"measurement": "IC50", "setting": "Histone deacetylase 11", "result": 0.376, "unit": "µM"},
      {"measurement": "Activity", "setting": "U-266 [16]", "result": 7.56, "unit": "%"}
    ]}
  ]
}
